Results on 15 compounds are retold here after ChEMBL document CHEMBL3745667, “Identification of Noncompetitive Inhibitors of Cytosolic 5'-Nucleotidase II Using a Fragment-Based Approach” (J Med Chem, 2015).

What is called inhibition is how much of the control response was suppressed. By IC50 is commonly meant the point on the concentration scale where inhibition reaches its midpoint. Read a low IC50 as higher potency. As a reminder, the Ki is a measure of affinity in units of concentration, obtained from inhibition or displacement.

SMILES strings stand for the structures.

Assay [1] addresses T1, Cytosolic purine 5'-nucleotidase (Homo sapiens, UniProt P49902). In words: Inhibition of recombinant N-terminal truncated human cytosolic 5'-nucleotidase-2 assessed as inhibition of inosine 5'-monophosphate hydrolysis at 1 mM by rapid green malachite assay. The method, boiled down: (§1)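 Purified recombinant N-terminally truncated cN-II expressed in E. coli, with IMP as substrate. Released phosphate was read by green malachite colorimetry. Inhibitor was tested at a single level, 0.2 mM or 1 mM. Compounds that are not water-soluble were added in DMSO, not exceeding 2% final.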

The subject of assay [2] is RL. Description: Antiproliferative activity against human RL cells after 72 hrs by MTT assay. It is filed as functional, cell-based. The method, boiled down:
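MTT assay on RL human follicular lymphoma cells treated with a range of compound concentrations for 72 h. IC50 calculated with CompuSyn and given as the mean ± SEM of at least three independent experiments.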
(Tetrazolium dyes change colour on reduction, which living cells bring about.)

For assay [3], the system named is RL. In words: Antiproliferative activity against human RL cells after 72 hrs by MTT assay in presence of clofarabine. It is filed as functional, cell-based.
Assay [4] deals with RL. Description: Antiproliferative activity against human RL cells after 72 hrs by MTT assay in presence of fludarabine. It is filed as functional, cell-based.
Assay [5] addresses T1, Cytosolic purine 5'-nucleotidase. Description: Inhibition of recombinant N-terminal truncated human cytosolic 5'-nucleotidase-2 assessed as inhibition of inosine 5'-monophosphate hydrolysis at 0.2 mM by rapid green malachite assay. The gist of the method: as §1
The target is the same in assay [6]. Description: Inhibition of recombinant N-terminal truncated human cytosolic 5'-nucleotidase-2 assessed as inhibition of inosine 5'-monophosphate hydrolysis by steady state kinetics with HPLC quantification.
The test system of assay [7] is RL. Description: Antiproliferative activity against human RL cells after 72 hrs by MTT assay in presence of cladribine. It is filed as functional, cell-based.

T1 sequence (P49902 whole entry, the tested form may be a part): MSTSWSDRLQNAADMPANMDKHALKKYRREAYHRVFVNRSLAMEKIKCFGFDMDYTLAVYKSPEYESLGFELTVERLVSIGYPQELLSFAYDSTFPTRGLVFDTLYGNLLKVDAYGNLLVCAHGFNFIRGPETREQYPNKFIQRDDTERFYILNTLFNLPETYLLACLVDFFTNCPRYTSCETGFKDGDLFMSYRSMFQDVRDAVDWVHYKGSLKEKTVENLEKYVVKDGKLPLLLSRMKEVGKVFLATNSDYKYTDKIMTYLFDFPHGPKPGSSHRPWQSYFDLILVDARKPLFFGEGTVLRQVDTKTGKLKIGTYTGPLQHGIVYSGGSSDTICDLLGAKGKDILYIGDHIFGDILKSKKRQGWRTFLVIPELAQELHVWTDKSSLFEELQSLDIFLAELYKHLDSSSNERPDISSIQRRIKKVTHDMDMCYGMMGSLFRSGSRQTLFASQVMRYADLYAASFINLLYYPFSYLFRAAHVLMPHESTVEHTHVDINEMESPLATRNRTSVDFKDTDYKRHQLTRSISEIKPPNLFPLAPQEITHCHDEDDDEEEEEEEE

Consider `c1ccc(CNc2ncnc3[nH]cnc23)cc1`, for which, in assay [1], the inhibition was 20%.
For the compound `Nc1ccccc1-c1ccccc1`, in assay [1], the inhibition came to 36%.
The same measure, in the same setting: the result for `Nc1cccc2cnccc12` reads 30%.
With `Nc1[nH]cnc2ncnc1-2`, in assay [1], the inhibition came out at 19%.
The same measure, in the same setting: the result for `O=C(Nc1ncnc2nc[nH]c12)c1ccccc1` reads 28%; that for `Oc1ccc2ccc(O)cc2c1`, 40%.
Regarding `Oc1ccccc1-c1ccccc1`, the inhibition in assay [1] turned out to be 19%.
With `O=C1c2ccc(S(=O)(=O)O)cc2C(=O)c2ccc(S(=O)(=O)O)cc21`, in assay [2], the IC50 is 1040 µM. Besides, the CI95 worked out at 0.24 in assay [3], 4.2 in assay [4] and 0.4 in assay [7]. The inhibition in assay [5] is 20%. For the same compound, the Ki in assay [6] is 2000 µM.
On to `c1ccc(-c2c[nH]cn2)cc1`, for which the inhibition in assay [1] was 36%.
Turning to `c1ccc(N2CCNCC2)nc1`, the inhibition in assay [1] was 0.5%.
Still for that read-out and setting: then `Nc1nc(Cl)c2nc[nH]c2n1`, with 23%.
For the compound `OCc1nc2ccccc2[nH]1`, the inhibition in assay [1] came out at 11%.
As to `OC(c1ccccc1)c1ccccc1`, the inhibition in assay [1] turned out to be 2%.
In the case of `Oc1ccc(-c2ccc(O)cc2)cc1`, in assay [1], the inhibition amounted to 8%.
In the case of `Nc1ccc(-c2ccc(N)c(O)c2)cc1O`, in assay [1], the inhibition was determined as 23%.
